Like-named read-outs stand apart in the source and are kept apart here.
Key:
BCRP = conditions: cited from earlier work
[1] = Stability testing in mouse plasma in vitro; type: in vitro ADME; conditions: 37°C, 30 min, SPE/HPLC
Procedure, shortened: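 Citrated mouse plasma (0.5 mL) mixed with 20 µL formulated radiotracer (about 40 MBq). Held 30 min at 37°C in a shaking water bath. Then C18 solid-phase extraction: acidified load, H2O wash, MeOH elution. Fractions analysed by radio-HPLC, reversed-phase column, CH3CN/MeOH/NH4OAc pH 5.0, UV 227 nm, to find the polar labelled species.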

[2] = Stability testing in formulation solution for i.v. injection; type: physicochemical; conditions: at least 2 h at room temperature; 0.9% aq. saline/ethanol/polyethylene glycol 300; HPLC system A
[3] = Small-animal PET imaging of [11C]-1 in wild-type and transporter knockout mice; type: in vivo; conditions: for Brain AUC / Brain-blood ratio, 25 min / Brain concentration, 25 min: total radioactivity, mean±SD; for Brain AUC: 0-60 min; for Brain AUC / Brain concentration, 25 min: n=3; for AUC of brain TACs, fold higher compared to wild-type animals: p=0.0495
Procedure, shortened: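 Female mice, 25-30 g, three per genotype. Isoflurane 2.5% to induce, 1.5-2% by mask to maintain, warmed to about 38°C. About 0.1 mL radiotracer (28±16 MBq) into the lateral tail vein. Whole-brain PET TACs as %ID/g; AUC from zero to the last time point. Brain %ID/g at 25 min divided by whole-blood %ID/g from a separate group (one mouse per genotype) gives brain-blood ratio. Mean±SD; Mann-Whitney U versus wild-type.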

[4] = type: in vivo, mice; conditions: for total plasma radioactivity recovered in SPE fraction 3 (MeOH) / percentage of unchanged [11C]-1 in mouse plasma / Blood concentration, 25 min: n=1; for percentage of unchanged [11C]-1 in mouse plasma: 25 min after tracer injection; for percentage of total brain radioactivity in the form of unchanged [11C]-1: brain tissue extract, HPLC system A; for Blood concentration, 25 min: total radioactivity; for mean brain-to-plasma ratio of unchanged [11C]-1, fold higher compared to wild-type animals: 25 min, p=0.0495; for Kp at 25 min: mouse, brain and plasma, intravenous, Brain-plasma ratio of unchanged [11C]-1, 25 min, mean±SD
Procedure, shortened: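 Female mice, 25-30 g, one per genotype, given radiotracer i.v. At 25 min: cardiac blood into heparin, spun 3,000×g, 5 min, 21°C, for plasma. Blood and plasma weighed, gamma-counted (cross-calibrated with PET), decay-corrected, %ID/g. Plasma spiked with unlabelled carrier, acidified, run through tC18 SPE (H2O wash, MeOH elution). H2O and MeOH fractions went to reversed-phase HPLC (pH 5.0, 35°C) and Aminex HPLC, UV 227 nm. Brain homogenised in saline, CH3CN-extracted, supernatant HPLC.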

[5] = rats; time course of a 1 h PET scan; cited from earlier work
[6] = Bcrp1(−/−) mice, 25 min after injection
[7] = Mdr1a/b(−/−) mice, 25 min after injection
[8] = wild-type mice, 25 min after injection

For `COC(=O)c1ccc(C(=O)Nc2ccc(CCN3CCc4cc(OC)c(OC)cc4C3)cc2)cc1NC(=O)c1ccc2ccccc2n1` [Compound 1, Methyl 4-((4-(2-(6,7-dimethoxy-1,2,3,4-tetrahydroisoquinolin-2-yl)ethyl)phenyl)amino-carbonyl)-2-(quinoline-2-carbonylamino)benzoate], the “selectivity for inhibition of BCRP over P-gp” value (BCRP; in vitro transport assays) is given as “approximately 500 fold” and the IC50 (BCRP; read-out: half-maximum inhibitory concentration (IC50), BCRP-mediated transport of mitoxantrone, topotecan-resistant MCF-7 breast cancer cells) is given as 60 nM.

In the case of `COc1cc2c(cc1OC)CN(CCc1ccc(NC(=O)c3ccc(C(=O)O[11CH3])c(NC(=O)c4ccc5ccccc5n4)c3)cc1)CC2` [[^11C]-1, [^11C]Methyl 4-((4-(2-(6,7-dimethoxy-1,2,3,4-tetrahydroisoquinolin-2-yl)ethyl)phenyl)amino-carbonyl)-2-(quinoline-2-carbonylamino)benzoate], the “total radioactivity degraded to an unidentified polar radiolabelled species” value [1] is reported as greater than 98%, the “stability in formulation solution for i.v. injection” value [2] is reported as 100% and the “Brain AUC” value ([3]; Bcrp1(−/−) mice) is reported as 3.1±0.2 h·%ID/g. For the same compound, the “Brain-blood ratio, 25 min” value ([3]; Bcrp1(−/−) mice) was 1.6±0.1, the “Brain concentration, 25 min” value ([3]; Bcrp1(−/−) mice) was 3.5±0.2 %ID/g and the “AUC of brain TACs, fold higher compared to wild-type animals” value ([3]; Mdr1a/b(−/−) mice) was 1.3 fold. For the same compound, the “Brain AUC” value ([3]; Mdr1a/b(−/−) mice) was 3.6±0.6^† h·%ID/g, the “Brain-blood ratio, 25 min” value ([3]; Mdr1a/b(−/−) mice) was 1.7±0.3 and the “Brain concentration, 25 min” value ([3]; Mdr1a/b(−/−) mice) was 4.2±0.8 %ID/g. For the same compound, the “Brain AUC” value ([3]; Mdr1a/b(−/−)Bcrp1(−/−) mice) was 5.1±0.9^† h·%ID/g, the “Brain-blood ratio, 25 min” value ([3]; Mdr1a/b(−/−)Bcrp1(−/−) mice) was 3.2±0.6 and the “Brain concentration, 25 min” value ([3]; Mdr1a/b(−/−)Bcrp1(−/−) mice) was 5.8±1.2 %ID/g. The “AUC of brain TACs, fold higher compared to wild-type animals” value ([3]; triple knockout (Mdr1a/b(−/−)Bcrp1(−/−)) mice) was 1.8 fold, the “Brain AUC” value ([3]; wild-type mice) was 2.8±0.2 h·%ID/g and the “Brain-blood ratio, 25 min” value ([3]; wild-type mice) was 1.5±0.1. For the same compound, the “Brain concentration, 25 min” value ([3]; wild-type mice) was 3.2±0.2 %ID/g, the “total plasma radioactivity recovered in SPE fraction 3 (MeOH)” value [4, 6] was 19% and the “percentage of unchanged [11C]-1 in mouse plasma” value (from here on “percentage of unchanged”) ([4]; Bcrp1(−/−) mice) was 14%. For the same compound, the “percentage of total brain radioactivity in the form of unchanged [11C]-1” value (shortened to “percentage … in the form of unchanged [11C]-1”) [4, 6] was 25%, the “Blood concentration, 25 min” value ([4]; Bcrp1(−/−) mice) was 2.3 %ID/g and the “mean brain-to-plasma ratio of unchanged [11C]-1, fold higher compared to wild-type animals” value ([4]; Mdr1a/b(−/−) mice) was 4.8 fold. The “total plasma radioactivity recovered in SPE fraction 3 (MeOH)” value [4, 7] was 28%, the “percentage of unchanged” value ([4]; Mdr1a/b(−/−) mice) was 17% and the “percentage … in the form of unchanged [11C]-1” value [4, 7] was 62%. For the same compound, the “Blood concentration, 25 min” value ([4]; Mdr1a/b(−/−) mice) was 2.5 %ID/g, the “mean brain-to-plasma ratio of unchanged [11C]-1, fold higher compared to wild-type animals” value ([4]; Mdr1a/b(−/−)Bcrp1(−/−) mice) was 10.3 fold and the “total plasma radioactivity recovered in SPE fraction 3 (MeOH)” value ([4]; Mdr1a/b(−/−)Bcrp1(−/−) mice, 25 min after injection) was 18%. The “percentage of unchanged” value ([4]; Mdr1a/b(−/−)Bcrp1(−/−) mice) was 11%, the “Blood concentration, 25 min” value ([4]; Mdr1a/b(−/−)Bcrp1(−/−) mice) was 1.8 %ID/g and the “total plasma radioactivity in the form of unchanged parent” value ([4]; mouse plasma extracts, 25 min after injection, range over the 4 mouse types) was 11-17%. For the same compound, the Kp at 25 min ([4]; Bcrp1(−/−) mice) was 2.1 ± 0.1, the Kp at 25 min ([4]; Mdr1a/b(−/−) mice) was 8.6 ± 1.6 and the Kp at 25 min ([4]; Mdr1a/b(−/−)Bcrp1(−/−) mice) was 18.3 ± 3.7. The Kp at 25 min ([4]; wild-type mice) was 1.8 ± 0.1, the “total plasma radioactivity recovered in SPE fraction 3 (MeOH)” value [4, 8] was 25% and the “percentage of unchanged” value ([4]; wild-type mice) was 13%. The “percentage … in the form of unchanged [11C]-1” value [4, 8] was 12% and the “Blood concentration, 25 min” value ([4]; wild-type mice) was 2.1 %ID/g.

In the case of `COc1cc2c(cc1OC)CN(CCc1ccc(NC(=O)c3cc(OC)c(OC)cc3NC(=O)c3cnc4ccccc4c3)cc1)CC2` [tariquidar], the metabolism in vivo [5] is listed as “hardly metabolized”.
